According to ChEMBL document CHEMBL1151226, “New bioactive prenylflavonoids and dibenzocycloheptene derivative from roots of Dendrolobium lanceolatum” (J Nat Prod, 2004):
Converted amounts (≈) assume the structure as drawn. The source made the active and inactive calls. The rule behind the calls is not given here.

What was measured:
Plasmodium falciparum [1] = assay: Antiplasmodial activity against multidrug-resistant Plasmodium falciparum K1 at 20 ug/ml as [3H]hypoxanthine uptake; type: functional, organism-based
[2] = test system: Mycobacterium tuberculosis; assay: Antimycobacterial activity against Mycobacterium tuberculosis H37Ra by alamar blue assay; type: functional
Method in brief: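 M. tuberculosis H37Ra tested in the Microplate Alamar Blue Assay (MABA). Isoniazid and kanamycin sulfate were the reference drugs.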

KB [3] = assay: Cytotoxicity against human KB cells at 20 ug/ml; type: functional, cell-based
BC = assay: Cytotoxicity against human BC cells at 20 ug/ml; type: functional, cell-based
NCI-H187 [4] = assay: Cytotoxicity against human NCI-H187 cells at 20 ug/ml; type: functional, cell-based
KB [5] = assay: Cytotoxicity against human KB cells; type: functional, cell-based
Method in brief: (§1)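 Human epidermoid carcinoma (KB) and human breast cancer (BC) cell lines assessed by a colorimetric cytotoxicity method following Skehan and co-workers. Ellipticine was the reference substance.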

[6] = Cytotoxicity against human BC cells; type: functional, cell-based; method in brief: as §1
NCI-H187 [7] = assay: Cytotoxicity against human NCI-H187 cells; type: functional, cell-based
Method in brief: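 Human small cell lung cancer NCI-H187 cell line, assayed by the colorimetric method of Skehan and co-workers. Ellipticine served as the reference substance.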

Plasmodium falciparum [8] = assay: Antiplasmodial activity against multidrug-resistant Plasmodium falciparum K1 as [3H]hypoxanthine uptake; type: functional, organism-based
Method in brief: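 P. falciparum K1 (multidrug-resistant) maintained in culture by the Trager–Jensen method. Microculture radioisotope technique, with growth read as in vitro [3H]-hypoxanthine uptake by the parasites. IC50 is the concentration giving 50% reduction in parasite growth. Artemisinin was the reference standard.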

**Q.** With `COc1cc2c(cc1O)-c1cc(O)c(OC)c(OC)c1C=CC2` as the compound, how does the Activity (Plasmodium falciparum [1]) read?
**A.** inactive

**Q.** What about the MIC [2] of the same compound?
**A.** 50 µg/mL (≈ 159 µM)

**Q.** What about the Activity (KB [3]) of the same compound?
**A.** inactive

**Q.** And the Activity (BC)?
**A.** inactive

**Q.** What about the Activity (NCI-H187 [4]) of the same compound?
**A.** inactive

**Q.** With `CC1(C)C=Cc2c(ccc3c2O[C@H](c2ccc(O)cc2)CC3)O1` as the compound, how does the Activity (Plasmodium falciparum [1]) read?
**A.** inactive

**Q.** And the MIC [2]?
**A.** 25 µg/mL (≈ 81.1 µM)

**Q.** What about the Activity (KB [3]) of the same compound?
**A.** inactive

**Q.** What about the Activity (BC) of the same compound?
**A.** inactive

**Q.** And the Activity (NCI-H187 [4])?
**A.** inactive

**Q.** With `NNC(=O)c1ccncc1` [ISONIAZID] as the compound, how does the MIC [2] read?
**A.** 0.04 µg/mL (≈ 0.292 µM)

**Q.** With `NC[C@H]1O[C@H](O[C@H]2[C@H](O)[C@@H](O[C@H]3O[C@H](CO)[C@@H](O)[C@H](N)[C@H]3O)[C@H](N)C[C@@H]2N)[C@H](O)[C@@H](O)[C@@H]1O.O=S(=O)(O)O` [KANAMYCIN SULFATE] as the compound, how does the MIC [2] read?
**A.** 2 µg/mL

**Q.** For `Cc1c2ccncc2c(C)c2c1[nH]c1ccccc12` [ELLIPTECINE], which IC50 (KB [5]) is on record?
**A.** 0.4 µg/mL (≈ 1.62 µM)

**Q.** And the IC50 [6]?
**A.** 0.4 µg/mL (≈ 1.62 µM)

**Q.** What about the IC50 (NCI-H187 [7]) of the same compound?
**A.** 0.4 µg/mL (≈ 1.62 µM)

**Q.** For `COc1ccc([C@@H]2CC(=O)c3c(O)cc(O)c(CC=C(C)C)c3O2)c(CC=C(C)C)c1O`, which IC50 (Plasmodium falciparum [8]) is on record?
**A.** 3.3 µg/mL (≈ 7.53 µM)

**Q.** And the MIC [2]?
**A.** 12.5 µg/mL (≈ 28.5 µM)

**Q.** And the Activity (KB [3])?
**A.** inactive

**Q.** What about the Activity (BC) of the same compound?
**A.** inactive

**Q.** And the IC50 (NCI-H187 [7])?
**A.** 8.1 µg/mL (≈ 18.5 µM)

**Q.** With `C[C@@H]1CC[C@H]2[C@@H](C)C(=O)O[C@@H]3O[C@@]4(C)CC[C@@H]1[C@]32OO4` [ARTEMISININ] as the compound, how does the IC50 (Plasmodium falciparum [8]) read?
**A.** 0.001 µg/mL (≈ 0.00354 µM)

**Q.** With `COc1cc2c(c(CC=C(C)C)c1O)O[C@H](c1ccc(O)c(O)c1CC=C(C)C)CC2` as the compound, how does the IC50 (Plasmodium falciparum [8]) read?
**A.** 3.1 µg/mL (≈ 7.3 µM)

**Q.** What about the MIC [2] of the same compound?
**A.** 25 µg/mL (≈ 58.9 µM)

**Q.** What about the Activity (KB [3]) of the same compound?
**A.** inactive

**Q.** What about the Activity (BC) of the same compound?
**A.** inactive

**Q.** And the Activity (NCI-H187 [4])?
**A.** inactive

**Q.** For `CC(C)=CCc1c([C@@H]2CC(=O)c3c(O)cc(O)c(CC=C(C)C)c3O2)cc2c(c1O)OC(C)(C)C=C2`, which IC50 (Plasmodium falciparum [8]) is on record?
**A.** 2.6 µg/mL (≈ 5.3 µM)

**Q.** And the MIC [2]?
**A.** 6.3 µg/mL (≈ 12.8 µM)

**Q.** And the IC50 (KB [5])?
**A.** 1.2 µg/mL (≈ 2.45 µM)

**Q.** What about the IC50 [6] of the same compound?
**A.** 1.7 µg/mL (≈ 3.47 µM)

**Q.** What about the IC50 (NCI-H187 [7]) of the same compound?
**A.** 0.6 µg/mL (≈ 1.22 µM)
